Test results from ChEMBL document CHEMBL2163291, “Synthesis of pyrazole peptidomimetics and their inhibition against A549 lung cancer cells” (Bioorg Med Chem Lett, 2012).
Activity calls are given as the source filed them. The calls are words filed in the database; no cut-off is given here.

What was measured:
A549 [1] = experiment: Induction of autophagy in human A549 cells assessed as increase in LC3-2 level at 80 uM after 48 hrs by Western blot analysis relative to beta-actin; format: functional, cell-based
How it was run: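 A549 cells were treated at 80 µM for 48 h. LC3-II protein was detected by immunoblot and normalized to β-actin, expressed as percent of control, n = 3.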

A549 [2] = experiment: Cell cycle arrest in human A549 cells assessed as accumulation at G1 phase at 80 uM after 48 hrs by FACS flow cytometry (reference value: 55.94%); format: functional
A549 [3] = experiment: Cytotoxicity against human A549 cells assessed cell viability after 48 hrs by SRB assay; format: functional, cell-based; conditions: for IC50: A549, 48 h
How it was run: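 A549 cells were treated for 48 h and net growth was measured by sulforhodamine B colorimetric assay. IC50 is the concentration causing a 50% decrease in net cell growth. Test levels were 40, 60 and 80 µM.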

A549 [4] = experiment: Induction of apoptosis in human A549 cells assessed as chromatin condensation at 80 uM after 48 hrs by Hoechst 33258 staining-based fluorescent microscopy; format: functional, cell-based
How it was run: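 A549 cells were exposed to compound at 80 µM for 48 h, then stained with Hoechst 33258. Nuclei were examined by fluorescence microscopy for chromatin condensation and apoptotic bodies, against an untreated control group.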

A549 [5] = experiment: Cell cycle arrest in human A549 cells assessed as accumulation at S phase at 80 uM after 48 hrs by FACS flow cytometry (reference value: 34.67 %); format: functional
A549 [6] = experiment: Cell cycle arrest in human A549 cells assessed as accumulation at G2 phase at 80 uM after 48 hrs by FACS flow cytometry (reference value: 9.39 %); format: functional
A549 [7] = experiment: Induction of necrosis in human A549 cells at 80 uM after 48 hrs by LDH release assay; format: functional, cell-based
How it was run: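 A549 cells were treated at 80 µM, or with 0.1% DMSO or left untreated as control, for 48 h. LDH release into the cells' surroundings served as the necrosis read-out, n = 3, mean ± SE.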

A549 [8] = experiment: Cytotoxicity against human A549 cells assessed as cell viability at 40 uM after 48 hrs by SRB assay; format: functional, cell-based
How it was run: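 A549 cells were treated at 40, 60 or 80 µM, or left untreated (control), for 48 h. Viability was read by sulforhodamine B colorimetric assay against untreated cells, n = 3, mean ± SE.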

SMILES | Activity (A549 [1]) | Activity (A549 [2]) [%] | Activity (A549 [3]) | IC50 (A549 [3]) [µM] | Activity (A549 [4]) | Activity (A549 [5]) [%] | Activity (A549 [6]) [%] | Activity (A549 [7]) | Activity (A549 [8])
CCOC(=O)[C@@H](CO)NC(=O)c1cc(-c2ccc(Cl)cc2)nn1Cc1ccccc1 | Active | 59.23 | Dose-dependent effect | 56.8 | Active | 40.08 | 0.69 | inactive | 
CCOC(=O)CNC(=O)c1cc(-c2ccc(Cl)cc2)nn1Cc1ccccc1 | Active | 57.39 |  |  | Active | 34.04 | 8.57 | inactive | 
O=c1[nH]cc(F)c(=O)[nH]1 [FLUOROURACIL] |  |  |  | 4.21 |  |  |  |  | 
CCOC(=O)[C@@H](CO)NC(=O)c1cc(-c2ccccc2)nn1Cc1ccc(C(C)(C)C)cc1 | Active | 72.31 | Dose-dependent effect | 36.1 | Active | 21.63 | 6.06 | inactive | Active
CCOC(=O)CNC(=O)c1cc(-c2ccc(Cl)cc2)nn1Cc1ccc(C(C)(C)C)cc1 | Active | 76.06 | Dose-dependent effect | 63.4 | Active | 19.91 | 4.04 | inactive | 
CCOC(=O)[C@@H](CO)NC(=O)c1cc(-c2ccc(Cl)cc2)nn1Cc1ccc(C(C)(C)C)cc1 | Active | 79.54 | Dose-dependent effect | 38.8 | Active | 19.53 | 0.92 | inactive | Active
CCOC(=O)[C@@H](CS)NC(=O)c1cc(-c2ccc(Cl)cc2)nn1Cc1ccccc1 | Active | 60.2 |  |  | Active | 32.55 | 7.25 | inactive | 
CCOC(=O)[C@@H](CO)NC(=O)c1cc(-c2ccccc2)nn1Cc1ccccc1 | Active | 57.48 | Dose-dependent effect | 56.1 | Active | 34.44 | 8.08 | inactive | 
